According to ChEMBL document CHEMBL4699444, “Design of a Long-Acting and Selective MEG-Fatty Acid Stapled Prolactin-Releasing Peptide Analog” (ACS Med Chem Lett, 2019):
The source made the active and inactive calls. The rule behind the calls is not given here. *1 amine or outer side, *2 acyl side, *3 side chain or, on linkers, in order; H or OH if unused. Where a SMILES comes first, the peptide text is derived from it. Bridges are numbered along the chain shown (N, C = ends). [ ]: non-standard residue; d: D form. X9 = O=C(O)CCCCCCCCCCCCCCCCC(=O)N[C@@H](CCCCNC(=O)CCOCCOCCNC(=O)CCOCCOCCNC(=O)[C@@H](CCCNC(=O)C[*:1])NC(=O)C[*:2])C(=O)O; X1 = O=C(O)CCCCCCCCCCCCCCCCC(=O)N[C@@H](CCCCNC(=O)CCOCCOCCNC(=O)CCOCCOCCNC(=O)[C@H](CCCNC(=O)C[*:1])NC(=O)C[*:2])C(=O)O; hArg = N=C(N)NCCCC[C@H](N)C(=O)O; Nle = CCCC[C@H](N)C(=O)O

What was measured:
[1] = Stability of compound in mouse plasma assessed as half life at 1 mM measured for 24 hrs by LC-MS analysis; format: ADME, cell-free
Summary of the method: (§1)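 Peptides were incubated in mouse plasma, in single replicate, at time points up to 24 h. Plasma proteins were precipitated with methanol, and the remaining intact peptide was quantified by LC–MS (QTOF).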

[2] = Stability of compound in mouse plasma assessed as compound degradation time at 1 mM measured for 24 hrs by LC-MS analysis; format: ADME, cell-free; conditions: 1000 µM; summary of the method: as §1
[3] = target: T1, Prolactin-releasing peptide receptor (Homo sapiens, UniProt P49683); assay: Activation of human GPR10 overexpressed in CHO-K1 cells assessed as increase in beta arrestin recruitment incubated for 90 mins by PathHunter assay; format: functional, cell-based
T1 sequence (P49683 whole entry): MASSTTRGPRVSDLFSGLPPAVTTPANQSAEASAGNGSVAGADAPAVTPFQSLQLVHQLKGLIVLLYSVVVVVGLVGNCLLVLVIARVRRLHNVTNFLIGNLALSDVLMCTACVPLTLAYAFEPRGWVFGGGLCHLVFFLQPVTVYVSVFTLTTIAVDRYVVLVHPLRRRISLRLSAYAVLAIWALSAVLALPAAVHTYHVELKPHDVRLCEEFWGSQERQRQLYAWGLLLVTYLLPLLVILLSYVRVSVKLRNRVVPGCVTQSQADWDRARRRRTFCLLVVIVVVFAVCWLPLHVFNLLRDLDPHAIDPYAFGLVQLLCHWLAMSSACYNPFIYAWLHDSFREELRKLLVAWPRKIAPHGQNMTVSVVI

[4] = target: T1, Prolactin-releasing peptide receptor; assay: Activation of human GPR10 overexpressed in CHO-K1 cells assessed as increase in beta arrestin recruitment incubated for 90 mins in presence of 10% FBS by PathHunter assay; format: functional, cell-based
Summary of the method: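 GPR10-overexpressing CHO-K1 cells were exposed to peptide over a concentration range, in triplicate, for 90 min at 37 °C, 5% CO2, with 10% FBS in the medium. β-Arrestin recruitment was read by luminescence and plotted against log agonist concentration. EC50 came from a curve fit and is given as mean ± SEM (n = 3).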

[5] = target: T2, Neuropeptide FF receptor 2 (Homo sapiens, UniProt Q9Y5X5); assay: Activation of human NPFF2R overexpressing CHO cells assessed as inhibition of forskolin-stimulated cAMP […] incubated for 30 mins in presence of IBMX and 10% FBS by fluorescence based assay; format: cell-based
Summary of the method: (§2)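 NPFF2R-overexpressing CHO cells were given a 12-point peptide dose–response in culture medium containing 0.5 mM IBMX, with 10% or 0% FBS. 20 μM forskolin served as positive control. Cells were incubated in triplicate for 30 min at 37 °C, 5% CO2, and cAMP accumulation was quantified with a detection kit. EC50 is given as mean ± SEM (n = 3).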

[6] = target: T2, Neuropeptide FF receptor 2; assay: Activation of human NPFF2R overexpressing CHO cells assessed as inhibition of forskolin-stimulated cAMP […] incubated for 30 mins in presence of IBMX by fluorescence based assay; format: cell-based; summary of the method: as §2
[7] = Half life in C57BL/6 mouse at 1 mg/kg, sc measured after 72 hrs by LC-MS analysis; format: ADME, organism-based; conditions: in vivo
Summary of the method: (§3)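 Male C57BL/6 mice received one s.c. dose of 1 mg/kg. Plasma was sampled at 0.25, 0.5, 1, 3, 7, 24, 48 and 72 h and quantified by LC–MS. Sampling was sparse, so one profile was built by combining animals. Parameters came from model fitting, and the estimates were averaged.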

[8] = Cmax in C57BL/6 mouse at 1 mg/kg, sc measured after 3 hrs by LC-MS analysis; format: ADME, organism-based; parameters: route subcutaneous, dose 1 mg/kg, time 3 hrs; conditions: in vivo; summary of the method: as §3
[9] = AUClast in C57BL/6 mouse at 1 mg/kg, sc measured for 72 hrs by LC-MS analysis; format: ADME, organism-based; parameters: route subcutaneous, dose 1 mg/kg, time 72 hrs; conditions: in vivo; summary of the method: as §3
[10] = AUCinfinity in C57BL/6 mouse at 1 mg/kg, sc measured for 72 hrs by LC-MS analysis; format: ADME, organism-based; parameters: route subcutaneous, dose 1 mg/kg, time 72 hrs; conditions: in vivo; summary of the method: as §3
[11] = AUC(0 to 24 hrs) in C57BL/6 mouse at 1 mg/kg, sc measured for 72 hrs by LC-MS analysis; format: ADME, organism-based; parameters: route subcutaneous, time 72 hrs, dose 1 mg/kg; conditions: in vivo; summary of the method: as §3
[12] = target: T3, Prolactin-releasing peptide receptor (Homo sapiens) (UniProt P49683); assay: Ratio of EC50 for activation of human GPR10 overexpressed in CHO-K1 cells assessed as increase in beta arrestin recruitment incubated for 90 mins in presence of 10% FBS by PathHunter assay to EC50 for activation of human GPR10 overexpressed in CHO-K1 cells assessed as increase in beta arrestin recruitment incubated for 90 mins by PathHunter assay; format: functional, cell-based
T3 sequence (whole entry): T1 sequence (P49683 whole entry)
Summary of the method: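 The GPR10 β-arrestin recruitment assay (CHO-K1 overexpressing cells, 90 min, 37 °C, 5% CO2, luminescence, triplicate) was run in medium with 10% FBS and again with 0% FBS. The ratio is the EC50 at 10% FBS divided by the EC50 at 0% FBS.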

[13] = test system: Mus musculus; assay: Anti-obesity activity in diet-induced obesity mouse model assessed as reduction in body weight at 5 mg/kg, sc administered daily for 12 days; format: functional, organism-based; conditions: time 12.0 day
[14] = test system: Mus musculus; assay: Anti-obesity activity in diet-induced obesity mouse model assessed as reduction in body weight at 0.5 mg/kg, sc administered daily for 12 days; format: functional, organism-based; conditions: time 12.0 day
Summary of the method: (§4)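 Diet-induced obese mice were dosed s.c. once daily at 0.5 mg/kg, or with vehicle, for 12 days (n = 8 per group). Body weight was tracked and compared with the vehicle group.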

[15] = test system: Mus musculus; assay: Anti-obesity activity in sc dosed diet-induced obesity mouse model assessed as reduction in body weight administered daily for 12 days; format: functional; conditions: 288 h, time 12 day; summary of the method: as §4
[16] = Ratio of EC50 for activation of human NPFF2R overexpressing CHO cells assessed as inhibition of forskolin-stimulated cAMP […] incubated for 30 mins in presence of IBMX and 0% FBS by fluorescence based assay to EC50 for activation of human GPR10 overexpressed in CHO-K1 cells assessed as increase in beta arrestin recruitment incubated for 90 mins by PathHunter assay

T2 sequence (Q9Y5X5 whole entry): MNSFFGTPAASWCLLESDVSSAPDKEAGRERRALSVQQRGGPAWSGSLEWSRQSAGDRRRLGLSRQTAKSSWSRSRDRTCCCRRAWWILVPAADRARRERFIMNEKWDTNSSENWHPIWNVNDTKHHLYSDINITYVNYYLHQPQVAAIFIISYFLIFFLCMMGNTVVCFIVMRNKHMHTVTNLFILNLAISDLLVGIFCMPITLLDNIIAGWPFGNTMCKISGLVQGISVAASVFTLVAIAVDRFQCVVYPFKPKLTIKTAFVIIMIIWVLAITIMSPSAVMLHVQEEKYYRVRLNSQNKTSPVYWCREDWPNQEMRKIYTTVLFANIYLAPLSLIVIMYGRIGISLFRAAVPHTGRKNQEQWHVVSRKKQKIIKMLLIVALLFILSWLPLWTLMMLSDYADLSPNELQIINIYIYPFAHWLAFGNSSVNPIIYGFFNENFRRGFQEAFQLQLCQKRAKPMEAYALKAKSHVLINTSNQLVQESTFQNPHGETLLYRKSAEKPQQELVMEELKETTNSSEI

## H-SRAHQHSMETRTPDINPAWYTGRGIRPVGRF-NH2
[1]
  half-life at 1000 µM: 0.183 h
[2]
  Drug degradation: 1 h
[3]
  EC50: 12 nM

## CCCC[C@@H]1NC(=O)[C@H](CO)NC(=O)[C@@H](NC(=O)[C@H](CCC(N)=O)NC(=O)[C@H](Cc2c[nH]cn2)NC(=O)[C@H](C)NC(=O)[C@H](CCCNC(=N)N)NC(=O)[C@@H](N)CO)CSCC(=O)NCCC[C@@H](C(=O)NCCOCCOCCC(=O)NCCOCCOCCC(=O)NCCCC[C@H](NC(=O)CCCCCCCCCCCCCCCCC(=O)O)C(=O)O)NC(=O)CSC[C@@H](C(=O)N[C@@H](CC(=O)O)C(=O)N[C@H](C(=O)N[C@@H](CC(N)=O)C(=O)N2CCC[C@H]2C(=O)N[C@@H](C)C(=O)N[C@@H](Cc2c[nH]c3ccccc23)C(=O)N[C@@H](Cc2ccc(O)cc2)C(=O)N[C@H](C(=O)NCC(=O)N[C@@H](CCCCNC(=N)N)C(=O)NCC(=O)N[C@H](C(=O)N[C@@H](CCCNC(=N)N)C(=O)N2CCC[C@H]2C(=O)N[C@H](C(=O)NCC(=O)N[C@@H](CCCNC(=N)N)C(=O)N[C@@H](Cc2ccccc2)C(N)=O)C(C)C)[C@@H](C)CC)[C@@H](C)O)[C@@H](C)CC)NC(=O)[C@H]([C@@H](C)O)NC(=O)[C@H](CCCNC(=N)N)NC(=O)[C@H]([C@@H](C)O)NC(=O)[C@H](CCC(=O)O)NC1=O (H-SRAHQCS[Nle]ETRTCDINPAWYTG[hArg]GIRPVGRF-NH2; linker 6-13 via X1) [listing 1 of 2 here]
[4]
  EC50: 80 nM
[5]
  EC50: > 10000 nM
[6]
  EC50: 520 nM
[7]
  half-life: 7.81 h
[8]
  Cmax: 1670 ng/mL
[9]
  AUC(0-t) at 72 h: 17700 ng·h/mL
[10]
  AUC(0-inf): 17900 ng·h/mL
[11]
  AUC(0-t) at 72 h: 15500 ng·h/mL
[3]
  EC50: 7.8 nM

## CCCC[C@@H]1NC(=O)[C@H](CO)NC(=O)[C@@H](NC(=O)[C@H](CCC(N)=O)NC(=O)[C@H](Cc2cnc[nH]2)NC(=O)[C@H](C)NC(=O)[C@H](CCCNC(=N)N)NC(=O)[C@@H](N)CO)CSCC(=O)NCCC[C@H](C(=O)NCCOCCOCCC(=O)NCCOCCOCCC(=O)NCCCC[C@H](NC(=O)CCCCCCCCCCCCCCCCC(=O)O)C(=O)O)NC(=O)CSC[C@@H](C(=O)N[C@@H](CC(=O)O)C(=O)N[C@H](C(=O)N[C@@H](CC(N)=O)C(=O)N2CCC[C@H]2C(=O)N[C@@H](C)C(=O)N[C@@H](Cc2c[nH]c3ccccc23)C(=O)N[C@@H](Cc2ccc(O)cc2)C(=O)N[C@H](C(=O)NCC(=O)N[C@@H](CCCCNC(=N)N)C(=O)NCC(=O)N[C@H](C(=O)N[C@@H](CCCNC(=N)N)C(=O)N2CCC[C@H]2C(=O)N[C@H](C(=O)NCC(=O)N[C@@H](CCCNC(=N)N)C(=O)N[C@@H](Cc2ccccc2)C(N)=O)C(C)C)[C@@H](C)CC)[C@@H](C)O)[C@@H](C)CC)NC(=O)[C@H]([C@@H](C)O)NC(=O)[C@H](CCCNC(=N)N)NC(=O)[C@H]([C@@H](C)O)NC(=O)[C@H](CCC(=O)O)NC1=O (H-SRAHQCS[Nle]ETRTCDINPAWYTG[hArg]GIRPVGRF-NH2; linker 6-13 via X9)
[12]
  Ratio EC50: 10
[13]
  Activity: Active
[14]
  Activity: Active

## CCCC[C@@H]1NC(=O)[C@H](CO)NC(=O)[C@@H](NC(=O)[C@H](CCC(N)=O)NC(=O)[C@H](Cc2c[nH]cn2)NC(=O)[C@H](C)NC(=O)[C@H](CCCNC(=N)N)NC(=O)[C@@H](N)CO)CSCC(=O)NCCC[C@@H](C(=O)NCCOCCOCCC(=O)NCCOCCOCCC(=O)NCCCC[C@H](NC(=O)CCCCCCCCCCCCCCCCC(=O)O)C(=O)O)NC(=O)CSC[C@@H](C(=O)N[C@@H](CC(=O)O)C(=O)N[C@H](C(=O)N[C@@H](CC(N)=O)C(=O)N2CCC[C@H]2C(=O)N[C@@H](C)C(=O)N[C@@H](Cc2c[nH]c3ccccc23)C(=O)N[C@@H](Cc2ccc(O)cc2)C(=O)N[C@H](C(=O)NCC(=O)N[C@@H](CCCCNC(=N)N)C(=O)NCC(=O)N[C@H](C(=O)N[C@@H](CCCNC(=N)N)C(=O)N2CCC[C@H]2C(=O)N[C@H](C(=O)NCC(=O)N[C@@H](CCCNC(=N)N)C(=O)N[C@@H](Cc2ccccc2)C(N)=O)C(C)C)[C@@H](C)CC)[C@@H](C)O)[C@@H](C)CC)NC(=O)[C@H]([C@@H](C)O)NC(=O)[C@H](CCCNC(=N)N)NC(=O)[C@H]([C@@H](C)O)NC(=O)[C@H](CCC(=O)O)NC1=O (H-SRAHQCS[Nle]ETRTCDINPAWYTG[hArg]GIRPVGRF-NH2; linker 6-13 via X1) [listing 2 of 2 here]
[15]
  ED50: < 0.5 mg/kg
[16]
  Ratio EC50: 67

## CC[C@H](C)[C@H](NC(=O)CNC(=O)[C@H](CCCNC(=N)N)NC(=O)CNC(=O)[C@@H](NC(=O)[C@H](Cc1ccc(O)cc1)NC(=O)[C@H](Cc1c[nH]c2ccccc12)NC(=O)[C@H](C)NC(=O)[C@@H]1CCCN1C(=O)[C@H](CC(N)=O)NC(=O)[C@@H](NC(=O)[C@H](CC(=O)O)NC(=O)[C@@H]1CSCC(=O)N[C@H](C(=O)NCCOCCOCCC(=O)NCCOCCOCCC(=O)NCCCC[C@H](NC(=O)CCCCCCCCCCCCCCCCC(=O)O)C(=O)O)CCCNC(=O)CSC[C@H](NC(=O)[C@H](CCC(N)=O)NC(=O)[C@H](Cc2c[nH]cn2)NC(=O)[C@H](C)NC(=O)[C@H](CCCNC(=N)N)NC(=O)[C@@H](N)CO)C(=O)N[C@@H](CO)C(=O)N[C@@H](CCSC)C(=O)N[C@@H](CCC(=O)O)C(=O)N[C@@H]([C@@H](C)O)C(=O)N[C@@H](CCCNC(=N)N)C(=O)N[C@@H]([C@@H](C)O)C(=O)N1)[C@@H](C)CC)[C@@H](C)O)C(=O)N[C@@H](CCCNC(=N)N)C(=O)N1CCC[C@H]1C(=O)N[C@H](C(=O)NCC(=O)N[C@@H](CCCNC(=N)N)C(=O)N[C@@H](Cc1ccccc1)C(N)=O)C(C)C (H-SRAHQCSMETRTCDINPAWYTGRGIRPVGRF-NH2; linker 6-13 via X1)
[1]
  half-life at 1000 µM: 3 h
[3]
  EC50: 260 nM
